Published values pooled from the literature.
Each line is one published result; the experiments were not run side by side.
RET: Proto-oncogene tyrosine-protein kinase receptor Ret (RET, Homo sapiens, UniProt P07949)
RET V804M: Proto-oncogene tyrosine-protein kinase receptor Ret (RET, Homo sapiens, UniProt P07949, V804M)

| SMILES | target | test | conditions | endpoint | result |
| --- | --- | --- | --- | --- | --- |
| CCCCC(=O)Nc1ccc(-c2ccc3ncn(CCC)c(=O)c3c2)cn1 | Proto-oncogene tyrosine-protein kinase receptor Ret (RET, Homo sapiens, UniProt P07949, V804L) | binding, competition with immobilised ligand | 0.5 µM | remaining binding | 100% |
| COc1ccc2oc(-c3ccc4nc(N)oc4c3)c/c(=N\c3ccccc3NC(=O)CCN)c2c1 | RET | binding | 1 µM | remaining binding | 109% |
| CC#CC(=O)N1CCC[C@H]1c1nc(-c2ccc(C(=O)Nc3ccccn3)cc2)c2c(N)nccn12 | RET | enzyme activity, inhibitor | 1 µM | inhibition | 7% |
| N#Cc1ccc(NC(=O)Nc2ccccc2)cc1 | RET | cell-free assay, competition with immobilised ligand | 25 µM | remaining binding | 100% |
| CN1CCN(C(=O)c2ccc(NC(=O)Nc3ccc(N(C)c4ccnc(Nc5ccc(CS(C)(=O)=O)cc5)n4)cc3)cc2)CC1 | RET V804M | binding | 1 µM | remaining binding | 0.5% |
| CO[C@@H]1[C@H](N(C)C(=O)c2ccccc2)C[C@H]2O[C@]1(C)n1c3ccccc3c3c4c(c5c6ccccc6n2c5c31)C(=O)NC4 | RET | enzyme activity, inhibitor | 1 µM | inhibition | 95% |
| C1=C/COCc2cc(ccc2OCCN2CCCC2)Nc2nccc(n2)-c2cccc(c2)COC/1 | Proto-oncogene tyrosine-protein kinase receptor Ret (RET, Homo sapiens, UniProt P07949, M918T) | binding | 0.1 µM | remaining binding | 100% |
| Cc1ccc(NC(=O)c2ccnc(C(F)(F)F)c2)cc1-c1cc(OCCO)nc(N2CCOCC2)c1 | RET V804M | binding | 1 µM | remaining binding | 98% |
